# Assay results from ChEMBL document CHEMBL4368881, “A β-glucuronidase-responsive albumin-binding prodrug programmed for the double release of monomethyl auristatin E” (Medchemcomm, 2018).
# Calls of active or inactive are those of the source. The calls are words filed in the database; no cut-off is given here.
# Assays:
# LS174T [1] = experiment: Antitumor activity against human LS174T cells xenografted in athymic Balb/c mouse assessed as tumor growth inhibition at 2 mg/kg, iv administered on day 17 and 24; type: functional, organism-based
# Summary of the method: (§1)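 Eight-week-old male nude mice were implanted subcutaneously in the dorsal flank with 1x10⁶ LS174T cells in PBS/50 % Matrigel (day 0). Mice were randomized into groups of 6 and given iv doses in PBS–2 % DMSO, with a vehicle-injected control group. Tumor length and width were measured by caliper three times weekly; volume = length x width²/2.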
# LS174T [2] = experiment: Inhibition of anchorage-independent colony formation in 3D culture of human LS174T cells at 5 nM measured after 3 days in presence of beta-glucuronidase by soft agar colony formation assay; type: functional, cell-based
# Summary of the method: (§2)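 LS174T cells (early passage, <10) were grown in EMEM with 10 % FBS. 20x10³ isolated cells were seeded in 0.35 % agarose over a 0.6 % agarose base layer. Colonies grew for 10 days, with fresh medium every 3 days. They were then treated for 3 days at 5 nM, without or with β-glucuronidase (3700 U/well). Colony size was measured by macroscope imaging; mean ± s.e.m. of 5 independent experiments.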
# LS174T [3] = experiment: Inhibition of anchorage-independent colony formation in 3D culture of human LS174T cells at 5 nM measured after 3 days by soft agar colony formation assay; type: functional, cell-based; summary of the method: as §2
# [4] = Toxicity in athymic Balb/c mouse xenografted with human LS174T cells assessed as effect on body weight at 2 mg/kg, iv administered on day 17 and 24 measured three times a week; type: organism-based; details: in vivo
# Summary of the method: (§3)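 LS174T subcutaneous xenografts (1x10⁶ cells in PBS/50 % Matrigel) were set up in eight-week-old male nude mice. Groups of 6 received iv injections in PBS–2 % DMSO, with a vehicle control group. Body weight was recorded three times weekly. Mice were euthanized when tumor volume exceeded 2 cm³.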
# Albumin = Albumin (Homo sapiens, UniProt P02768); experiment: Binding affinity to human serum albumin at 0.49 mg/ml after 4 hrs by HPLC/HRMS analysis; details: isolated protein
# Beta-glucuronidase = Beta-glucuronidase (Escherichia coli (strain K12), UniProt P05804); experiment: Prodrug conversion assessed as Escherichia coli beta-glucuronidase mediated MMAE formation after 5 hrs using albumin-conjugated compound by HPLC/HRMS analysis; type: ADME; details: isolated protein
# Summary of the method: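 Prodrug 0.49 mg.mL-1 was held in 5 % human serum albumin solution at 37 °C for 4 h to form the albumin adduct. The mixture was diluted 1:3 with 0.02 M phosphate buffer (pH 7), then E. coli β-glucuronidase was added. Analysis was by C18 HPLC coupled to ESI-HRMS in positive ion mode.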
# LS174T [5] = experiment: Antitumor activity against human LS174T cells xenografted in athymic Balb/c mouse assessed as tumor growth inhibition at 3 mg/kg, iv administered on day 17 and 24; type: functional, organism-based; summary of the method: as §1
# [6] = Toxicity in athymic Balb/c mouse xenografted with human LS174T cells assessed as effect on body weight at 3 mg/kg, iv administered on day 17 and 24 measured three times a week; type: organism-based; details: in vivo; summary of the method: as §3
# Albumin, sequence (P02768 whole entry): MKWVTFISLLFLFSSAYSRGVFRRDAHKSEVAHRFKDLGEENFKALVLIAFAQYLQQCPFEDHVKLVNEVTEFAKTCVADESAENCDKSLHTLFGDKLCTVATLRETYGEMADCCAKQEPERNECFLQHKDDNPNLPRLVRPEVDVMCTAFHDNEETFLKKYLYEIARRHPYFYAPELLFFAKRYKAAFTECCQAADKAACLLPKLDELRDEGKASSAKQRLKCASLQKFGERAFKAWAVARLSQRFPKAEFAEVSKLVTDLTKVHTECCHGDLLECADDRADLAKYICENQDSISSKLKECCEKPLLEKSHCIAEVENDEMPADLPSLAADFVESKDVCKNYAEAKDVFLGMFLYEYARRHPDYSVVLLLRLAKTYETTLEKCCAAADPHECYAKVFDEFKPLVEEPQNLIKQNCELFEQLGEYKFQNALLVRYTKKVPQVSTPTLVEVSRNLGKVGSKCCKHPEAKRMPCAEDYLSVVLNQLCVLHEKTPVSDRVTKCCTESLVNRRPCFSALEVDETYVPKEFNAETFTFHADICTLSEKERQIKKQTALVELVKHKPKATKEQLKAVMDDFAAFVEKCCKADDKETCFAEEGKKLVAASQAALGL
# Beta-glucuronidase, sequence (P05804 whole entry): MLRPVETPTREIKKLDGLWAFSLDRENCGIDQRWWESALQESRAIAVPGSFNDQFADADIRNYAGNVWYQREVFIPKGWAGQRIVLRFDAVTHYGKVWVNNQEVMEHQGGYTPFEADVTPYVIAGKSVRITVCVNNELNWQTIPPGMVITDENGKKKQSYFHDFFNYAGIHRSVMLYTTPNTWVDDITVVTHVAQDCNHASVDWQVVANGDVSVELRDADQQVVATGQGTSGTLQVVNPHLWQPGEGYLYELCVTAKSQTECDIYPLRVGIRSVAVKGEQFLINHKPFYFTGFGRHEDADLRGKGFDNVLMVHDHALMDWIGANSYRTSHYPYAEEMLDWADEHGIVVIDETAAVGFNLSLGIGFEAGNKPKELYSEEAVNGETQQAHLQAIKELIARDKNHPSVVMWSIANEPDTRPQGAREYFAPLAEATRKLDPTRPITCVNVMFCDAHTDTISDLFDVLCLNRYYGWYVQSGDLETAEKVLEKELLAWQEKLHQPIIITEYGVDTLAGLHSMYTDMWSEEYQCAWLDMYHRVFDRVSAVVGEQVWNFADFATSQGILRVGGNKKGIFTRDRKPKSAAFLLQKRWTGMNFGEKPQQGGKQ
Activity (Albumin),Drug metabolism (Beta-glucuronidase),SMILES,TGI (LS174T [1]),inhibition (LS174T [2]),inhibition (LS174T [3]),Activity [4],TGI (LS174T [5]),Activity [6]
,,CC[C@H](C)[C@@H]([C@@H](CC(=O)N1CCC[C@H]1[C@H](OC)[C@@H](C)C(=O)N[C@H](C)[C@@H](O)c1ccccc1)OC)N(C)C(=O)[C@@H](NC(=O)[C@H](C(C)C)N(C)C(=O)OC(Cc1cn(CCOCCOCCOCCOCCOCCOCCOCCOCCOCCOCCNC(=O)CCCCCN2C(=O)C=CC2=O)nn1)c1ccc(O[C@@H]2O[C@H](C(=O)O)[C@@H](O)[C@H](O)[C@H]2O)c([N+](=O)[O-])c1)C(C)C (stereo not given in full),Active,Active,inactive,Non-Toxic,,
Active,Metabolite_Detected,CC[C@H](C)[C@@H]([C@@H](CC(=O)N1CCC[C@H]1[C@H](OC)[C@@H](C)C(=O)N[C@H](C)[C@@H](O)c1ccccc1)OC)N(C)C(=O)[C@@H](NC(=O)[C@H](C(C)C)N(C)C(=O)OCc1ccc(NC(=O)OC(Cc2cn(CCOCCOCCOCCOCCOCCOCCOCCOCCOCCOCCNC(=O)CCCCCN3C(=O)C=CC3=O)nn2)c2ccc(O[C@@H]3O[C@H](C(=O)O)[C@@H](O)[C@H](O)[C@H]3O)c([N+](=O)[O-])c2)c(COC(=O)N(C)[C@H](C(=O)N[C@H](C(=O)N(C)[C@@H]([C@@H](C)CC)[C@@H](CC(=O)N2CCC[C@H]2[C@H](OC)[C@@H](C)C(=O)N[C@H](C)[C@@H](O)c2ccccc2)OC)C(C)C)C(C)C)c1)C(C)C (stereo not given in full),,Active,inactive,,Active,Non-Toxic
